According to publication PMC10357933 (RSC Medicinal Chemistry, 2023):
Where two headings read alike, the source gives them in different places.

Key:
PL^pro (SARS-CoV-2) = PL^pro (SARS-CoV-2) (Severe acute respiratory syndrome coronavirus 2, UniProt P0DTD1); assay: biochemical
Conductometry in DMSO = format: physicochemical; conditions: for Conductivity ΛM: 1.0 mM solution in DMSO; for Increase of molecular conductivity upon 10-fold dilution: diluted solutions 0.1 to 1.0 mM in DMSO
In short: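 Test compound dissolved at 1.0 mM, or as indicated, in freshly distilled DMSO (conductivity ≤3 × 10−8 […]). Conductivity measured at 25 ± 2 °C immediately after complete dissolution, then after 24 h and after 48 h.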

3CL^pro (SARS-CoV-2) = 3CL^pro (SARS-CoV-2) (Severe acute respiratory syndrome coronavirus 2, UniProt P0DTD1); format: biochemical
SARS-CoV-2 B.1 = assay: Antiviral activity against SARS-CoV-2 in Caco-2-F03 cells; format: cell-based; conditions: for Effect on viral activity at higher dosages: overlapping with toxicity
SARS-CoV-2 PL^pro [1] = target: T1, SARS-CoV-2 PL^pro (Severe acute respiratory syndrome coronavirus 2, UniProt P0DTD1); assay: Zn-ejection assay with FluoZin-3; format: biochemical; conditions: 0.5 μM PLpro, 100 min
CaCo-2 cells = assay: Toxicity against host cells; format: cell-based, human; conditions: 25 to 500 μM, 24 h / 48 h
In short: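 Caco-2 cells were grown to almost confluent monolayers in 96-well plates. Test compound was given as a DMSO stock (DMSO 0.2%) diluted in DMEM with 1% fetal calf serum and 50 mg L−1 gentamicin, at 25–500 μM. Exposure was 24 h and 48 h at 37 °C/5% CO2. Viability was measured by crystal violet staining as % of untreated control, in three independent experiments.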

SARS-CoV-2 PL^pro [2] = target: T1, SARS-CoV-2 PL^pro; assay: Michaelis-Menten kinetics with SARS-CoV-2 PLpro; format: biochemical
PL^pro (SARS-CoV) = PL^pro (SARS-CoV) (Severe acute respiratory syndrome coronavirus, UniProt P0C6X7); format: biochemical; conditions: read-out: IC50 PL^pro (SARS-CoV)
[3] = read-out: IC50 PL^pro (SARS-CoV-2), mean ± SD of 2 independent experiments
[4] = 3CL^pro, 50 μM, ± SD of 2 experiments

Row | Structure (SMILES) | IC50 (PL^pro (SARS-CoV-2); [3]) [nM] | Conductivity ΛM (Conductometry in DMSO; 24 h) [S mol^−1 cm^2] | Conductivity ΛM (Conductometry in DMSO; 48 h) [S mol^−1 cm^2] | Conductivity ΛM (Conductometry in DMSO; start) [S mol^−1 cm^2] | Percentage of activity of the enzyme in presence of 50 μM of the test compound (3CL^pro (SARS-CoV-2); [4]) [%] | also measured
1 | CCn1c[n+](CC)c2ccccc21.[Cl][Ag] [Ag-1a, 1,3-Diethyl benzimidazolium silver(I) chloride] | 210 ± 30 | 3.09 | 3.31 | 3.00 | 106 ± 2 | 
2 | CCn1c[n+](CC)c2ccccc21.[Ag][I] [Ag-1b, 1,3-Diethyl-benzimidazolium silver(I) iodide] | 240 ± 110 | 9.31 | 9.70 | 8.44 | 110 ± 0 | Effect on viral activity at higher dosages (SARS-CoV-2 B.1): completely terminated viral activity
3 | CCn1c[n+](CC)c2ccc(OC)cc21.[Cl][Ag] [Ag-2a, 1,3-Diethyl-5-methoxy-benzimidazolium silver(I) chloride] | 180 ± 20 | 3.13 | 3.37 | 2.94 | 98 ± 15 | 
4 | CCn1c[n+](CC)c2ccc(OC)cc21.[Ag][I] [Ag-2b, 1,3-Diethyl-5-methoxy-benzimidazolium silver(I) iodide] | 430 ± 60 | 9.25 | 9.82 | 9.19 | 115 ± 4 | 
5 | CC(C)n1c[n+](C(C)C)c2ccccc21.[Cl][Ag] [Ag-3a, 1,3-Diisopropyl benzimidazolium silver(I) chloride] | 210 ± 20 | 2.70 | 2.67 | 2.34 | 116 ± 5 | Increase of molecular conductivity upon 10-fold dilution (Conductometry in DMSO): 2–4 fold
6 | CC(C)n1c[n+](C(C)C)c2ccccc21.[Ag][I] [Ag-3b, 1,3-Diisopropyl benzimidazolium silver(I) iodide] | 190 ± 40 | 7.00 | 6.69 | 6.67 | 111 ± 14 | Increase of molecular conductivity upon 10-fold dilution (Conductometry in DMSO): only slightly increased; Effect on viral activity at higher dosages (SARS-CoV-2 B.1): completely terminated viral activity
7 | COc1ccc2c(c1)n(C(C)C)c[n+]2C(C)C.[Cl][Ag] [Ag-4a, 1,3-Diisopropyl-5-methoxy-benzimidazolium silver(I) chloride] | 220 ± 110 | 2.25 | 2.40 | 2.15 | 115 ± 4 | 
8 | COc1ccc2c(c1)n(C(C)C)c[n+]2C(C)C.[Ag][I] [Ag-4b, 1,3-Diisopropyl-5-methoxy-benzimidazolium silver(I) iodide] | 390 ± 70 | 6.92 | 7.32 | 6.72 | 116 ± 2 | Zn ejection efficacy (SARS-CoV-2 PL^pro [1]; 1.0 μM compound): low efficacy; Zn ejection efficacy (SARS-CoV-2 PL^pro [1]; 10 μM compound): high efficacy; Enzymatic activity (% of untreated control) (PL^pro (SARS-CoV-2); 0.75 μM, after 60 min): approx. 40%; Enzymatic turnover (% of untreated control) (PL^pro (SARS-CoV-2); 0.75 μM, from beginning up to 30 min of exposure): approx. 60%; Cytotoxicity against almost confluent Caco-2 cell layers (CaCo-2 cells): non-toxic up to 500 μM; Mechanism of inhibition (SARS-CoV-2 PL^pro [2]; Lineweaver-Burk, parallel lines): uncompetitive enzyme inhibitor; Ki (enzyme-substrate-inhibitor complex) (SARS-CoV-2 PL^pro [2]; uncompetitive model): 480 ± 220 nM; IC50 (PL^pro (SARS-CoV)): 13700 ± 1020 nM; IC50 (SARS-CoV-2 B.1; read-out: IC50 antiviral efficacy (spike protein staining)): 580 nM
9 | O=[N+]([O-])[O-].[Ag+] [AgNO3, silver nitrate, reference compound] | 700 ± 270 | 38 | 38 | 38 | 97 ± 6 | Conductivity (Conductometry in DMSO; in DMSO, periods up to 48 h): 38 S mol^−1 cm^2; IC50 (PL^pro (SARS-CoV)): 12000 ± 870 nM
10 | CCN(CC)C(=S)SSC(=S)N(CC)CC [Disulfiram, reference compound] |  |  |  |  |  | Zn ejection efficacy (SARS-CoV-2 PL^pro [1]; 1.0 μM compound): low efficacy; Zn ejection efficacy (SARS-CoV-2 PL^pro [1]; 10 μM compound): high efficacy
11 | CC(=O)O.[Ag+].c1ccc(CN2[CH-]N(Cc3ccccc3)C(c3ccccc3)=C2c2ccccc2)cc1 [SBC3, reference compound] |  | 2.25 | 2.31 | 2.15 |  | IC50 (PL^pro (SARS-CoV-2); read-out: IC50 PL^pro (SARS-CoV-2)): 260 ± 30 nM; Increase of molecular conductivity upon 10-fold dilution (Conductometry in DMSO): 2–4 fold; Inhibition of 3CL^pro enzymatic activity (3CL^pro (SARS-CoV-2)): some moderate inhibition; Percentage of activity of the enzyme in presence of 50 μM of the test compound (3CL^pro (SARS-CoV-2)): >50 (70 ± 4%); IC50 (3CL^pro (SARS-CoV-2); read-out: IC50 3CL^pro (SARS-CoV-2)): > 50000 nM
12 | COc1ccc2c(c1)n(C(C)C)c[n+]2C(C)C [compound 4, 1,3-Diisopropyl-5-methoxy-benzimidazolium iodide] |  |  |  |  |  | IC50 (PL^pro (SARS-CoV-2)): > 100000 nM
